Screens as filed in PubChem BioAssay.
M1 ag: activates human CHRM1 receptor. P11229. CHO-K1 hM1, Fluo-8 calcium fluorescence, agonist mode; 0% DMSO, 100% acetylcholine EC100. activation, % at 3 µM. hit rate 0.33% among 360,000;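 active = activation above the run's mean compound activation plus 3 SD, cut at about 16% in these data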;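 also: peak over basal fluorescence ratio within a 140 s kinetic read after compound addition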
Target sequence (P11229 whole entry, looked up): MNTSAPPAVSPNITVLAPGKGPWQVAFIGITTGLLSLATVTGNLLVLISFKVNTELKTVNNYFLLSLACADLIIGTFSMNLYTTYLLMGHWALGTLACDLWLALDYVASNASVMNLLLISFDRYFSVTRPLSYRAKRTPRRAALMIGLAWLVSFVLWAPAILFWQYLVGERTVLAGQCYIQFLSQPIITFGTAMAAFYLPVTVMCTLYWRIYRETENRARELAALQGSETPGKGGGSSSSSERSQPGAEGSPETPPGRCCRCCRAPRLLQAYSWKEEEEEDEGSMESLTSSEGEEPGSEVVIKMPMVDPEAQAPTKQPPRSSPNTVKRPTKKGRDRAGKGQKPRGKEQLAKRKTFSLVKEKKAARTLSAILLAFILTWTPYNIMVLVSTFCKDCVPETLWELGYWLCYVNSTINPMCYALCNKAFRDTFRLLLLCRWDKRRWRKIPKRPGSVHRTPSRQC
M1 PAM: positive allosteric modulators of human M1 muscarinic receptor; P11229; CHO-K1 hM1, Fluo-8 calcium fluorescence, ACh EC20; 0% = ACh EC20, 100% = maximal ACh; activation, % at 3 µM; hit rate 0.088% among 360,000; AID 588819; in the data active = activation above about 19%, passing the limit was not always enough
CHRM1 antagonist: blocks human M1 muscarinic receptor; P11229; CHO-K1 hM1, Fluo-8 calcium fluorescence, ACh EC80 antagonist; inhibition, % at 3 µM; hit rate 1.3% among 360,000; AID 588852;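 active = percent inhibition above its own plate's cutoff, namely the mean of that plate's compound wells plus 3 SD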;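 also: peak over basal fluorescence ratio during 140 s after agonist addition; 0% = ACh EC80 plus DMSO and 100% = DMSO alone without agonist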
CHRM5 PAM: positive allosteric modulators of human muscarinic M5 receptor | P08912 | CHO-K1 hM5, Fluo-8 calcium, ACh EC20 PAM; 0% = ACh EC20, 100% = ACh EC100 | activation, % at 3 µM | hit rate 0.3% among 360,000;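 active = activation above the run cutoff, the mean activation of all test compounds plus 3 SD, cut at about 18% in these data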
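system = human M5 receptor in CHO-K1 cells | reagent = EC20 acetylcholine as agonist stimulus | compound dosing = single-point, 3 µM nominal | incubation = Fluo-8 loading 80 min at 37 °C plus 30 min room temperature | detection = Fluo-8 calcium dye fluorescence, kinetic read | benchmarks = low control EC20 acetylcholine (0%), high control EC100 acetylcholine (100%)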
CHRM5 antagonist: CHRM5 antagonism in calcium assay. P08912. CHO-hM5 cells, Fluo-8 calcium fluorescence, ACh EC80. inhibition, % at 3 µM. hit rate 0.59% among 360,000. AID 624040;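 active = inhibition above a per-plate cutoff, the mean of that plate's test compounds plus 3 SD, cut at about 27% in these data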;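 also: 0% = acetylcholine EC80 with DMSO and 100% = DMSO without agonist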
M5 ag: CHRM5 agonism in calcium assay | P08912 | CHO-K1 hM5 cells, Fluo-8 calcium fluorescence; 0% DMSO wells, 100% maximal acetylcholine response | activation, % at 3 µM | hit rate 0.19% among 360,000;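 active = activation above the run's mean over test compounds plus 3 SD, cut at about 23% in these data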;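 also: signal is peak over basal fluorescence ratio across the kinetic read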
* = called active by the depositor; nt = no result given. Shown are actives, neighbours in structure and some others; about 2.2% of the full set was active somewhere.

SMILES | M1 ag | M1 PAM | CHRM1 antagonist | CHRM5 PAM | CHRM5 antagonist | M5 ag
CCN1CCN(c2ccc(S(=O)(=O)N3CCOCC3)cc2NC(=O)CCOc2ccccc2)CC1 | -5.4 | 0.5 | 11.9 | -9.9 | 29.2* | -5.0
O=C(NCCN1C(=O)S/C(=C\c2ccc(Cl)cc2)C1=O)c1ccc(F)c(S(=O)(=O)N2CCOCC2)c1 | -5.5 | 1.9 | -3.1 | -3.8 | 0.7 | -1.4
O=C(CSc1ccccc1F)NNC(=O)c1cncc(Br)c1 | -1.2 | 11.6 | -15.9 | -0.7 | -3.2 | 2.4
CC(=O)SCC[N+](C)(C)C | 69.8* | -29.2 | 24.0 | -20.4 | 19.6 | 62.8*
Fc1ccc(NC(=S)Nc2ccc(F)c(Cl)c2)cc1Cl | 6.1 | -12.1 | 23.6* | -18.5 | 15.1 | 7.1
COCCCNc1ccn2nc(-c3ccccc3)cc2n1 | -1.7 | 5.0 | -17.4 | -0.2 | -6.0 | 0.0
COc1cc(O)c(C(CC(=O)N2CCOCC2)c2ccc3c(c2)OCO3)c(OC)c1 (configuration not stated) | -0.7 | -19.9 | 36.1* | -8.7 | 13.2 | -1.7
COc1ccc(-n2nc(C(=O)NCC(=O)NCCCN3CCCCCC3)c3ccccc3c2=O)cc1Cl | -0.5 | -23.4 | 50.1* | 5.5 | 0.3 | -11.6
O=C(CSc1nnc(NC(=O)c2ccc(F)cc2F)s1)NC1CCCC1 | -0.9 | 2.3 | -4.9 | -1.0 | 17.4 | 1.1
CC1CCCN(CCCNC(=O)CCn2nc(-c3ccccc3)ccc2=O)C1 (configuration not stated) | -9.5 | -9.9 | 13.5 | 3.6 | -4.9 | -6.2
CCOc1ccc(-n2c(=O)c3sccc3n(CC(=O)NCC3CCCO3)c2=O)cc1 (configuration not stated) | -2.0 | 3.8 | -6.5 | 0.9 | 11.0 | -1.3
CCCOc1cccc(C(=O)NC(=S)Nc2ccc(N3CCN(C)CC3)cc2)c1 | -13.2 | -30.2 | 58.5* | -16.5 | 10.9 | -10.5
CCOC(=O)CN1N=C(c2ccc(C)cc2)CCC1=O | -2.1 | -0.6 | 7.4 | -2.3 | 8.9 | -4.4
CC(C)CN1Cc2ccccc2Oc2cc(Br)ccc2S1(=O)=O | 29.4* | 16.0 | -11.4 | 12.1 | 1.4 | 21.8
CCn1c(N2CCN(C(=S)NC)CC2)nc2ccccc21 | -2.5 | -0.2 | -25.3 | -6.7 | 4.2 | 3.9
CCN(CC)Cc1ccccc1Sc1ccccc1 | -7.2 | -26.4 | 98.2* | -18.2 | 99.0* | -8.8
C[C@@H]1COC(=O)[C@@H](Cc2ccc(F)cc2)C/C=C\C[C@@H](CC(=O)NCCO)C(=O)N1 | -3.6 | 4.9 | -9.0 | -0.8 | 4.5 | 0.0
Cc1c(C(=O)O)sc2ncn(C)c(=O)c12 | -1.4 | 7.2 | -4.9 | 1.4 | 7.1 | -7.1
O=C(Nc1ccccc1)N1CCN(c2nc(-c3ccccc3)ns2)CC1 | 2.9 | -16.5 | 32.3* | -19.6 | 21.8 | 4.3
COC(=O)c1ccc2nc(-c3ccc(F)cc3)c(Cc3cccc(Cl)c3)n2c1 | nt | nt | nt | -24.2 | 76.6* | -4.8
COCCNCCOc1ccc(C)cc1[N+](=O)[O-] | -7.9 | 3.6 | -1.4 | 0.7 | -9.8 | -2.5
CSc1ccc(CN2CCC(C)(Oc3ccc(CC#N)cc3)C2)cc1 (configuration not stated) | -8.1 | -23.8 | 29.3* | -1.6 | -3.2 | -1.3
C[C@@H](c1ccccc1)N1Cc2ccccc2Oc2cc(Br)ccc2S1(=O)=O | -3.7 | -3.2 | 3.6 | -1.5 | -4.2 | 0.0
Nc1ccc2nc3c(=O)n(CCc4ccccc4)c(=O)[nH]c3nc2c1 | 53.5* | -6.7 | 21.6 | -31.4 | 32.7* | 165.2*
COc1cccc2c(=O)n(CC(=O)Nc3cccc(F)c3)ccc12 | -0.9 | 8.9 | -8.7 | -0.7 | 0.9 | 0.6
Nc1c(C(=O)NCC2CCCO2)c2nc3ccccc3nc2n1-c1ccccc1 (configuration not stated) | 2.9 | -15.7 | 28.4* | -13.7 | 20.0 | 2.6
CCOC(=O)c1ccc(N=C2C(=S)N(c3ccc(C(=O)OCC)cc3)C(=N)N2/N=C/c2ccccc2)cc1 | -5.0 | -20.9 | 99.0* | -19.5 | 87.0* | -7.2
CC(=C/c1ccccc1)/C=N/n1cnnc1 | 22.1* | 0.9 | 0.2 | -0.8 | -10.9 | 15.8
